# Hits are enriched below; roughly 3.8% of the tested compounds scored in any of these assays.
# RAM network inh = inhibitors of the yeast RAM network, primary screen, dse1pr::URA3 reporter, 5-FOA selection; 1.8% of 190,000 active; AID 868, 2007; inhibition, % at 50 µM; S. cerevisiae dse1pr::URA3 reporter, 5-FOA growth OD615, 2 d; analog-sensitive cbk1-as2 kinase mutant strain;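 active = inhibition above a set limit, 3 SD over mean compound inhibition, cut at about 8.4% in these data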;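 note: 0% = DMSO-only wells with no growth and 100% = 10 µM 1-NA-PP1 full growth; inhibition rescues growth on 5-FOA so higher OD means more RAM inhibition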
# NPY-Y1 antag = NPY-Y1 receptor antagonists, primary screen, cell-based. HEK293-CNG Y1 cells, membrane potential fluorescence; NPY at EC95, then isoproterenol. inhibition, % at 3.6 µM. 1% of 200,000 active. AID 1040, 2008;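 active = inhibition above the campaign mean inhibition of all tested compounds plus 3 SD, cut at about 20% in these data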;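 note: 0% = DMSO wells given NPY plus isoproterenol and 100% = isoproterenol alone without NPY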
#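 Material: HEK293 Y1/CNG channel cell line | Also added: NPY (25 nM), isoproterenol (1 µM), Ro 20-1724 (25 µM) | Compound: One concentration, 3.6 µM, in 0.4% DMSO | Schedule: 3 h dye uptake, 1 h room-temperature compound, 45 min post-isoproterenol | Signal: Membrane-potential fluorescent dye readout | Read-out: % inhibition of NPY effect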
# Insulin prom inh = inhibitors of insulin promoter-driven GFP, primary screen, imaging, TRM-6 cells, eGFP reporter, cell count. reporter expression induced with tamoxifen. inhibition, % at 2 µM. 0.9% of 130,000 active;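 active = inhibition above the mean plus 3 SD, with well images judged a real hit on visual review, cut at about 60% in these data, passing the limit was not always enough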
# NPY-Y1 PAM-ag = NPY-Y1 receptor potentiators or agonists, primary screen, cell-based. Neuropeptide Y receptor type 1 (Homo sapiens), P25929. NPY-Y1 expressing cells, potentiator/agonist activation. activation, % at 3.6 µM. 0.37% of 220,000 active. AID 1304, 2008; in the data active = activation above about 33%, passing the limit was not always enough;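 note: cells stimulated with NPY at EC10 then isoproterenol at EC100; 0% = low agonist plus stimulus and 100% = saturating agonist plus stimulus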
# NPY Y2 blocker = NPY-Y2 receptor antagonists, primary screen, cell-based; Neuropeptide Y receptor type 2 (Homo sapiens), P49146; NPY-Y2 expressing cells, antagonist mode; inhibition, % at 2.7 µM; 0.99% of 140,000 active; in the data active = inhibition above about 17%;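 note: 0% = vehicle with agonist challenge and 100% = reference antagonist with challenge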
# Target sequence (P49146 whole entry, looked up): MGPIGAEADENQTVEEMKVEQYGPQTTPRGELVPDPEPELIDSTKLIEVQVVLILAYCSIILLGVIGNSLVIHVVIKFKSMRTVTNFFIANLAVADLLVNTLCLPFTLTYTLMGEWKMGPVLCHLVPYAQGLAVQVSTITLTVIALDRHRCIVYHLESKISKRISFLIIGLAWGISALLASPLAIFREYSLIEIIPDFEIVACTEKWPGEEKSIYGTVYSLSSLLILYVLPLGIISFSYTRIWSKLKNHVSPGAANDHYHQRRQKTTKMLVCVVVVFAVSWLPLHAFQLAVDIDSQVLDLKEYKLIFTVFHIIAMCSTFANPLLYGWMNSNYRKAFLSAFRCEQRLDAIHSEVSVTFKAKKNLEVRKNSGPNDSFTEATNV
# NPY2 pot ag = NPY-Y2 potentiators or agonists, primary screen, cell-based; activation, % at 3.6 µM; 0.45% of 220,000 active; cells expressing NPY-Y2, potentiator/agonist read-out; AID 1359, 2008; in the data active = activation above about 27%;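 note: cells stimulated with NPY near EC25 plus isoproterenol at EC100; 0% = vehicle plus submaximal agonist and 100% = vehicle plus saturating agonist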
# NPY-Y1 antag ct = NPY-Y1 receptor antagonists, selectivity check, counter-screen for NPY-Y2 antagonist project, cell-based; shares compounds with NPY Y2 blocker; cell-based NPY-Y1 antagonism counterscreen; inhibition, % at 3.6 µM; 19% of 710 active; AID 1256, 2008; in the data active = inhibition above about 20%;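 note: cells challenged with NPY then isoproterenol with cAMP sensed through a CNG channel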
# NPY2 antag conf = NPY-Y2 receptor antagonists, retest of hits, confirmation, HEK293-CNG cells, membrane potential fluorescence, triplicate | shares compounds with NPY Y2 blocker | HEK293 NPY-Y2 CNG channel | inhibition, % at 2.8 µM | 32% of 710 active;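 active = mean inhibition of triplicate wells above the hit cutoff set in the primary screen, cut at about 17% in these data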;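 note: 0% = DMSO with NPY challenge and 100% = BIIE0246 high control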
# * = called active by the depositor; / = no result given; + = active, no number.
SMILES,RAM network inh,NPY-Y1 antag,Insulin prom inh,NPY-Y1 PAM-ag,NPY Y2 blocker,NPY2 pot ag,NPY-Y1 antag ct,NPY2 antag conf
COc1ccc(C(=O)NC(=S)Nc2ccc(NC(=O)c3ccco3)cc2)cc1[N+](=O)[O-],4,2,0,8,19*,10,52*,88*
CCOc1ccc(C2OC(=O)Cc3cc(OC)c(OC)cc32)cc1 (stereo not given),3,1,/,16,4,-3,/,/
FC(F)(F)c1nc(-c2cccs2)ncc1-c1nnnn1-c1ccc(Cl)cc1,2,14,-3,-32,25*,6,26*,17
NS(=O)(=O)c1ccc(CCNC(=O)CSc2ncnc3ccccc23)cc1,1,-1,/,-4,/,-9,/,/
CCOc1cc(C(F)(F)F)cnc1/C(N)=N/O,/,/,/,0,/,-8,/,/
NS(=O)(=O)c1ccc(-n2cccc2C=O)cc1,2,7,/,-14,/,-7,/,/
CCCCCC(=O)NC(=S)Nc1ccc(Br)cc1C,5,1,17,13,20*,-1,10,19*
COC(=O)c1ccc(C(=O)OC)c(-n2c(=O)c3ccccc3c3ccccc3c2=O)c1,-1,0,-24,23,19*,11,8,16
O=C(N/N=C/c1ccc([N+](=O)[O-])o1)c1ccccc1NS(=O)(=O)c1cccs1,/,/,/,9,/,8,/,/
COC(=O)C1C(c2ccc(OC)cc2)Nc2nnc(C(F)(F)F)n2C1(C)O (stereo not given),2,7,/,6,/,2,/,/
Cc1cc(S(=O)(=O)Nc2c(C)nc3nc[nH]n3c2=O)ccc1F,-1,5,/,9,/,-4,/,/
COC(=O)c1cccc(C(=O)N2CCCC(C(=O)c3cc(F)ccc3F)C2)c1 (stereo not given),-1,9,/,-10,/,-10,/,/
O=C(CCc1nc(-c2ccccc2)c(-c2ccccc2)o1)OCc1ccc(Br)cc1,0,5,33,-8,18*,-16,12,20*
CC12CCC(C/C1=N\N=C1\NC(=O)/C(=C\c3ccc(Cl)cc3)S1)C2(C)C (stereo not given),3,4,18,0,37*,6,44*,55*
CC(C)CCn1c(-c2nonc2N)nc2ccccc21,10*,17,19,-54,18*,-32,12,13
Cc1c(NC(=O)CSCc2c(F)cccc2Cl)c(=O)n(-c2ccccc2)n1C,5,-3,/,-4,/,1,/,/
Cc1cc(O)ccc1C1(c2ccc(O)cc2C)OC(=O)c2ccccc21,2,1,-338,-4,5,8,/,/
Nn1c(SCc2ccc(Br)cc2)nnc1-c1ccncc1,0,-5,-38,7,/,12,/,/
O=C(c1cccc(C(F)(F)F)c1)C1CCCN(Cc2cccn2-c2ncccn2)C1 (stereo not given),-1,33*,/,-28,/,-47,/,/
CCCCc1ccc(NC(=O)CSC2=C(C#N)C(c3ccco3)C3=C(CCCC3=O)N2)cc1 (stereo not given),7,-14,/,99*,-2,98*,/,/
COc1cc(C2CC(=O)N(CC(=O)NCC3CCCO3)c3ccccc3S2)cc(OC)c1OC (stereo not given),0,6,/,-21,/,-2,/,/
Nc1c2c(nc3sc4c(c13)CCCC4)CCCCCC2,0,7,-340,-10,19*,0,14,18*
CN1CCN(C(=O)/C=C\C(=O)O)CC1,0,-2,-13,-11,5,2,/,/
C=CCOc1ccc2ccccc2c1/C=N/O,-1,17,-38,-29,20*,-7,7,7
NNC(=O)Cn1c(SCc2ccccc2)nc2ccccc21,-1,-4,34,-11,22*,11,-3,4
SMILES,RAM network inh,NPY-Y1 antag,Insulin prom inh,NPY-Y1 PAM-ag,NPY Y2 blocker,NPY2 pot ag,NPY-Y1 antag ct,NPY2 antag conf
O=C(COc1ccccc1CNCc1ccccc1)Nc1ccccc1,2,19,/,-36,21*,-31,14,25*
Cc1nn(Cc2cccc(C(=O)NN)c2)c(C)c1Cl,/,/,/,-9,/,-12,/,/
CCC(=O)Nc1cc(C(=O)OCC(=O)c2ccc(Cl)cc2Cl)ccc1C,2,1,/,17,3,-1,/,/
O=C(Nc1ccc(N2CCN(C(=O)c3cccs3)CC2)c(Cl)c1)c1ccco1,4,-1,23,-2,-1,-27,/,/
COc1ccc(OCC(=O)Nc2cccc3cccnc23)cc1,2,12,-19,-10,48*,-4,11,24*
Cc1cc(C)c2c(c1)/C(=N/Nc1ccc(S(N)(=O)=O)cc1[N+](=O)[O-])CCC2,6,0,/,13,/,-4,/,/
CCCCN1C2=NCCCN2c2cc(C)c(C)cc21,0,13,/,-13,22*,-6,11,6
CC1CCCN(C(=O)CSc2nnc(-c3c[nH]c4ccccc34)o2)C1 (stereo not given),2,8,/,-6,23*,-15,6,6
Cc1cccc(OCc2nc(C#N)c(NCc3ccc4c(c3)OCO4)o2)c1,11*,12,-21,-32,27*,-23,15,13
Cc1ccc(C(=O)O/N=C(\N)c2cccc([N+](=O)[O-])c2)cc1,4,2,-10,1,1,-8,/,/
Fc1cccc(Cc2noc(CN3CCSCC3)n2)c1,2,1,/,-16,/,-14,/,/
Cc1nn(C(C)(C)C)c(OC(=O)c2ccc(Br)o2)c1Sc1ccccc1,11*,6,47,8,18*,10,5,16
CN(C)Cc1ccccc1Sc1cccc2ccccc12,1,18,-8,-62,22*,-14,15,21*
CCCCC(=O)N/N=C/c1ccc(N2CCOCC2)c([N+](=O)[O-])c1,2,0,38,-32,21*,-6,8,17*
